Test system: MS2 coat protein
Experiment: apparent Kd, MS2 coat protein; higher = weaker binding; RNA-MaP array; FMN 200 µM where present
Outline: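 Each design was made on Illumina sequencing-chip clusters by stalled E. coli RNA polymerase and titrated with SNAP-549-labelled MS2 coat protein from 0.7 or 1.5 nM, doubling to 3 µM, in the absence and then the presence of constant ligand. The buffer was 100 mM Tris-HCl pH 7.5, 80 mM KCl, 4 mM MgCl2, BSA, DTT, yeast tRNA and Tween-20. The apparent Kd is the median of filtered per-cluster fits of binding curves, with green signal normalised to red-channel RNA signal and control-cluster median Fmax.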

[1] = designed as: ON switch for flavin mononucleotide, no ligand
[2] = ligand present: flavin mononucleotide, designed as: ON switch for flavin mononucleotide
[3] = designed as: OFF switch for flavin mononucleotide, no ligand
[4] = ligand present: flavin mononucleotide, designed as: OFF switch for flavin mononucleotide

Sequence	apparent Kd [1] [nM]	apparent Kd [2] [nM]	apparent Kd [3] [nM]	apparent Kd [4] [nM]
UUAUUAGGACAGAAGGGUAGACAUGAGGAUCACCCAUGUAAUAUAAGGUGCAGGAUAUGUAAUAAUUGAGAUUCAUCAUUUUGC	198	142		
UUUGUUGUUGUGAGGAUAUCGUAGUUAUUUUGUAACGAGAAGGCACAUGAGGAUCACCCAUGUUUUUUGAUGGU			22.7	90
GUCAGCUCGUGAGGAUAUACAACACUGCUUCGGCAGUGUAUUUAGAUCACAUGAGGAUCACCCAUGUAGAAGGCACGAGCUGAU			15.6	363
CUUAAGCUGGCAAGGGCUGGUGAAGAGGAUAUACAUGCUAAGCGAACCACAUGAGGAUCACCCAUGUAGAAGGCUUCCCAGAAA			159	111
GCAGCUAAUGCAGGAUAUCAGCACGUGUAGUGCUGAGAAGGGCACAUGAGGAUCACCCAUGUGAUCAAUUAAUCUUAAUGCUGC			17.3	54.5
UACAUGAGGAUCACCCAUGUUUUGUCGUGUAUGGUAUUUAUCUAGGAUAUCAAUGUAUUUAUUUAUGAGAAGGAGAAUAUUAAU			41.1	39.3
CCUCGACGGUAGGAUAUCGUCAAACUAUUGUGAUGAGAAGGACUGACAUGAGGAUCACCCAUGUUAACGUGAUA			20.2	25.3
AUUUAGUGCGAGAAGGCGUGGUCACAUGAGGAUCACCCAUGUCAGUACACGAGGAUAUCGAUUCACUGUGUUAAUACAAGUGAC	77.9	6.68		
GAAGCACGCACAGGAUAUCCGGCGGCGCUCGUCGGAGAAGGGUGACAUGAGGAUCACCCAUGUACGUGCAACUCAGUUUGAGAG	21.5	13.9		
UAUAUAUAGUAAGGAUAUGUAAUUAUUUUAUAGACAGAAGGUACUGACAUGAGGAUCACCCAUGUUUUAGUGUGGGCAUGUAGA			85.2	130
GGUCGUCACAUCUACAUGAGGAUCACCCAUGUCAAAAGACAUGAGGAUAUGCAUCCUAAUUGGAUGCAGAAGGCAUGGACGACC	1280	66.8		
UGUUGUAUUACAGGAUAUCUAUUAGCUUUAUUUAGAGAAGGGUAUUCACAUGAGGAUCACCCAUGUAUAUACGAGGAAGUUGUG	46.1	50.1		
UGAUCUUUUGUUAGGAUAUGCUGGGUUUUUUCUCAGCAGAAGGGACAUGAGGAUCACCCAUGUUUUGUCAUAAA			18.9	47.6
AAUAUGUUGCAGAAGGUUAUUUUUAUAACGAUCCACUUGACAUGAGGAUCACCCAUGUAAUUGAUGAAGGAUAUGCAAUAUAUU			6.69	6.69
AUUAAUUAAUUAAUACAUGAGGAUCACCCAUGUAAUAAGAUCAAGGAUAUCAGCUCGUUUAGAGCUGAGAAGGUGAUCACAUGU	617	214		
GUAGCAUACCGAGGAUAUUCAAAUAAUAAAUAAACAUGAGGAUCACCCAUGUGGCGAAAGCCUAGGGAGAAGGCGGAAUGCUAC	48.2	16.9		
GUCAGCUCGUGAGGAUAUACAACACUGCUUCGGCAGUGUAUUAAGAUCACAUGAGGAUCACCCAUGUAGAAGGUACGAGCUGAU			8.56	82.9
AGUGUGUGGCAGGAUAUGCGAUUUGUCGGUGUUGCAGAAGGGUCUACAUGAGGAUCACCCAUGUGUGCGGUUGA			184	309
AGUUUACAUGAGGAUCACCCAUGUGAGGAUAUGGUUUCGCUGGCCGUAGCCAGUGGAACCAGAAGGCGCAUGAU			76	349
GCGGUACAUGAGGAUCACCCAUGUCAGGAUAUCCGCUGUUUGUUGAUUAGCAGGCGGUGGAGAAGGGACUUCGC			36.6	36
AUUUUGUGAGGAUAUGUGGCUUCGAUCGUAAAAUCGAGGCUACAGAAGGCACAUGAGGAUCACCCAUGUUCCUA			19	205
UCAUGGAAGCAGGAUAUGCUUGUUUAAUUGUUUGCAGAAGGGCUAACAUGAGGAUCACCCAUGUAAGAGGUCUA			45.8	34.1
UCUCACUCAGGAUAUGAUGCGCAUGACAUGAGGAUCACCCAUGUGUGCAUGCCCUUUGCUUCAGAAGGGAGUGAGA			19	21.6
UUUUAACAUGAGGAUCACCCAUGUGAGGAUAUCGAAAUUUAUAUUAAUAUUAAUAUUACGAGAAGGCACAUUUU			77.8	101

Sequence	apparent Kd [1] [nM]	apparent Kd [2] [nM]	apparent Kd [3] [nM]	apparent Kd [4] [nM]
GGGUACAUCGGAGGAUAUCAUGUAAAUACAUGAGGAUCACCCAUGUCGAUGGAGACAUCGCAGAUUGAGAAGGCCGAUGUACCG	28	5.26		
AGAUCCUGAGUCAGGAUAUAGAGGCGGUAGCCUGGCUAGAAGGGACAUGAGGAUCACCCAUGUGGGUUCGAGCC			17.7	31.3
GUUAACACAUGAGGAUAUGCUCGCAUUUCAAGAGCAGAAGGUAUGUCUAUAGACAUGAGGAUCACCCAUGUAUUUAUCAUUGAA	274	52.6		
AUUUAUGUCAAAGGAUAUAUAAAUAAAUUUAUAACAUGAGGAUCACCCAUGUACUUUAGUAUGAGGUAGAAGGUUGAUAAGAGU	47.6	35.6		
UUGUGGUGCGUAGGAUAUCAUUGAGGGUCACCCUGAGAAGGACGUGAGGACAUGAGGAUCACCCAUGUGGAUCACCCAUGUCAU			222	355
CCCUCAACAUGAGGAUCACCCAUGUAGGAUAUCGCUAUUGUAAUCAUGAAACAUGAUUACAAUAGCGAGAAGGACAUAUGUUUU			25.9	127
UGAUCGAGAGAUCUUAGAUUCUGGUAGGAUAUACAUUAUGUUUGAUAUACAUGAGGAUCACCCAUGUAGAAGGACUAGAGUCUA			7.34	15.9
ACAUGAGGAUCUCCCAUGUAAAAUUAGGAUAUAUGACUGCACAUGAGGAUCACCCAUGUUCUACCGUAGAAGGGAUAAAUAAUU	516	427		
GUAGAGGAUUGAGGAUAUGCAGAGAGAUCAUGCGCGUCGCGCACAUGAGGAUCACCCAUGUAAGAGCAGAAGGUAACUAUGGAC			79.9	49.3
GUCAUGGUAACAGGAUAUCGUUGAUAAAAGUUAUACAUGAGGAUCACCCAUGUCCGCACUAAGGGCGAGAAGGGUUAUUAUCAC	501	382		
GGAUUACAUGAGGAUCACCCAUGUGAGGAUAUCGAUGUCCAGUAAUACGUGCGGGACUCGAGAAGGCACUUGGA			40.1	200
GAUCAACAUGAGGAUCACCCAUGUGAGGAUAUGUAUCAUAGAUCUUCGGAUCUAUGAUACAGAAGGCAUGUGAA			76.1	101
GUACUGUAGUGAGGAUAUACGAGUACGAUAGUACGGCGAUCCAAUUAUACAUGAGGAUCACCCAUGUAGAAGGCACUUCAGUAC			9.93	41.1
CGGUACACAGGAUAUAACGUCUGCAACAUGAGGAUCACCCAUGUUGUCCAAACGUUGCGGUUAGAAGGGUGGGCGC			30.7	70.8
UGCGGAAUCACAGGAUAUGCGGGAAGAACGAUACCGUACAUGAGGAUCACCCAUGUGGCGGCAAAGCAGAAGGGUGGUUCUCGC	8.42	5.79		
GGGCCCGGAGGAUAUACAUGAGGAUCACCCAUGUGCCGGGCCCAACGGGCCCGGCUGUGUAGAAGGCCGGGCCC			13.3	12.5
GAUUGACAUGAGGAUCACCCAUGUGAGGAUAUCGGCUGGACCGUGUUGGCUUCCGUUUCGAGAAGGCGCAUAGG			26.1	48.3
UUAUCUAUGUAAGGAUAUCGAUGAUAUACGCAUCCGACAUGAGGAUCACCCAUGUUUUAUUUUGUCGAGAAGGUACAUUGUCGG	61.1	53.5		
UGGUACUAGGGAGGAUAUGGGAAGAUACAUGAGGAUCACCCAUGUUUAAGAAUGCCGAGAGGCAACUAGAAGGCCCUGGUACCU	459	17.9		
AUCCACCGCACGGACACGUCGAGUCAGGAUAUACAUGAGGAUCACCCAUGUGAAGGCCGGCUCAUGUAGAAGGGACAGGCGUUG			10.4	22.5
AGCUGGUGACAGCAUCCAUCAAAACAUGAGGAUCACCCAUGUAGAAGGCUGUACGGUUACCGUACAGAGGAUAUACAUAGAUGG			10.4	14.9
ACAUGAGGAUCACCCAUGUGAUGAUCUUCCAUGUCAUAUUUCAGAAGGCUCGCAUGUUUAAUGAGAGAGGAUAUGGAAUAUGCG			701	386
AUGGGUUAAGGAGGAUAUAGAGGGAGAAGUAAACAUGAGGAUCACCCAUGUAUUUAAUUAGUUUACUAGAAGGCUUGUGAUUGU	33.6	41.5		
ACAAAGGUAGGAUAUCGGACUAUGGACAUGAGGAUCACCCAUGUGCGUCCAAUGCCCAACCGAGAAGGACCAACAG			47.1	89

— the EternaBench riboswitch data
